Active and inactive are the calls of the source. No cut-off for these calls is given here.

For one assay, the system named is SARS-CoV-2. The assay is described as follows: Antiviral activity against SARS-CoV-2 infected in Vero E6 cells assessed as inhibition of viral entry at 0.5 uM and measured after 24 hrs post infection by Alexa Fluor 488 and Hoechst dye based fluorescence microscopy. The format is functional, organism-based. To be noted: Severe acute respiratory syndrome coronavirus 2.
Take `CC[C@H](C)[C@@H](C(=O)O[C@@H](CC(C)C)C(=O)N[C@@H](CC(C)C)C(=O)N[C@@H](C)/C=C/C(=O)N1C(=O)C=C(OC)[C@@H]1C)N(C)C` [GALLINAMIDE A]: the outcome was Active.

Another assay deals with T1, Cathepsin B (Homo sapiens, UniProt P07858). Briefly: Inhibition of recombinant human Cathepsin B in African green monkey Vero E6 using Z-Phe-Arg-AMC as substrate for 30 mins by fluorometric assay.
Conditions: not given
The format is cell-based. An outline of the steps:
(§1)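 VeroE6 or A549 cells were lysed by sonication in 50 mM MES pH 6.0 with AEBSF, pepstatin A, EDTA and DTT; protein was quantified by BCA. An equal volume of 50 μM Z-Phe-Arg-AMC was then added. Activity was normalized to 0.2% DMSO wells.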
With `CC[C@H](C)[C@@H](C(=O)O[C@@H](CC(C)C)C(=O)N[C@@H](CC(C)C)C(=O)N[C@@H](C)/C=C/C(=O)N1C(=O)C=C(OC)[C@@H]1C)N(C)C` [GALLINAMIDE A], the inhibition result is “Active”.

The next assay addresses T2, Procathepsin L (Mus musculus) (UniProt P06797).
T2 sequence (whole entry): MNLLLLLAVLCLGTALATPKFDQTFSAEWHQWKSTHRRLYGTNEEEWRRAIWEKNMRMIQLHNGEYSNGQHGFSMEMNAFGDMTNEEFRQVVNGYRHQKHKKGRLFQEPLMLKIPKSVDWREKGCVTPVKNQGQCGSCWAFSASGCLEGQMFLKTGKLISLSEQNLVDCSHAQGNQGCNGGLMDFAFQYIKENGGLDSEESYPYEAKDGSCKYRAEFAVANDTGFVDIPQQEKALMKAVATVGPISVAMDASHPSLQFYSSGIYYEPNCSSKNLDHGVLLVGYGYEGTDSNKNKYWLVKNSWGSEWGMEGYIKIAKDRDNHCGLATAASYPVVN
The assay is described as follows: Inhibition of mouse Cathepsin L assessed as ratio of Kinact/Kiapp using Z-FR-AMC as substrate inubated for 30 mins by fluorometric assay.
Conditions: not given
The essentials:
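Human CatL, human CatB or mouse CatL at 1 nM, at 25 °C in pH 5.5 Na acetate/DTT/EDTA/NaCl buffer. Reactions held 40 μM Z-FR-AMC and 555.56 to 0.01 nM compound, in quadruplicate. Product formation was measured at 6 min intervals for 1 h and normalized to DMSO wells. kobs came from inactivation curves. kinact and KIapp were obtained by nonlinear regression of kobs = kinact[I]/(KIapp + [I]); their ratio was then calculated.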
As to `CC[C@H](C)[C@@H](C(=O)O[C@@H](CC(C)C)C(=O)N[C@@H](CC(C)C)C(=O)N[C@@H](C)/C=C/C(=O)N1C(=O)C=C(OC)[C@@H]1C)N(C)C` [GALLINAMIDE A], the Ratio was 1.07 10^6/s/M.

The next assay relates to SARS-CoV-2. The assay is described as follows: Antiviral activity against SARS-CoV-2 infected in human HEK293 cells expressing TMPRSS2 as inhibition of viral entry. The format is functional, organism-based. To be noted: Severe acute respiratory syndrome coronavirus 2.
In the case of `CC[C@H](C)[C@@H](C(=O)O[C@@H](CC(C)C)C(=O)N[C@@H](CC(C)C)C(=O)N[C@@H](C)/C=C/C(=O)N1C(=O)C=C(OC)[C@@H]1C)N(C)C` [GALLINAMIDE A], the outcome was Active.

The target in the next assay is T3, Procathepsin L (Homo sapiens, UniProt P07711). The assay is described as follows: Binding affinity to Cathepsin L in African green monkey VeroE6 cell lysates assessed as covalent adducts by quantitative mass spectrometry. Type of assay: subcellular. To be noted: Vero E6. An outline of the steps: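 VeroE6 cells at 80–90% confluence were treated with 10 μM compound for 1 h in triplicate, washed with DPBS, and lysed in 4% sodium deoxycholate buffer. Lysates were digested to peptides and analysed by nanoflow LC-MS/MS. Covalent CatL adducts were identified by targeted MS/MS at 1% FDR.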
T3 sequence (P07711 114-333 limits assumed): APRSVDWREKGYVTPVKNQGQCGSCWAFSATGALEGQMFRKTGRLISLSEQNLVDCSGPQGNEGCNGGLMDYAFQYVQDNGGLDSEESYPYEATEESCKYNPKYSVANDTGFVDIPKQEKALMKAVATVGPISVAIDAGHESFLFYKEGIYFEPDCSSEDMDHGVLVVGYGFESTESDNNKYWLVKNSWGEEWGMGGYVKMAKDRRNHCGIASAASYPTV
Consider `CC[C@H](C)[C@@H](C(=O)O[C@@H](CC(C)C)C(=O)N[C@@H](CC(C)C)C(=O)N[C@@H](C)/C=C/C(=O)N1C(=O)C=C(OC)[C@@H]1C)N(C)C` [GALLINAMIDE A], for which the outcome was Active.

The test system of the next assay is SARS-CoV-2. Briefly: Antiviral activity against SARS-CoV-2 infected in human MRC5 cells expressing ACE2/TMPRSS2 assessed as inhibition of viral entry at 32 uM. To be noted: Severe acute respiratory syndrome coronavirus 2. The format is functional, organism-based.
With `CC[C@H](C)[C@@H](C(=O)O[C@@H](CC(C)C)C(=O)N[C@@H](CC(C)C)C(=O)N[C@@H](C)/C=C/C(=O)N1C(=O)C=C(OC)[C@@H]1C)N(C)C` [GALLINAMIDE A], the outcome was Active.

A further assay concerns the target T1, Cathepsin B. The assay is described as follows: Inhibition of recombinant human Cathepsin B expressed in huamn A549 using Z-Phe-Arg-AMC as substrate incubated for 30 mins by fluorometric assay.
Conditions: not given
The essentials: as §1
For `CC[C@H](C)[C@@H](C(=O)O[C@@H](CC(C)C)C(=O)N[C@@H](CC(C)C)C(=O)N[C@@H](C)/C=C/C(=O)N1C(=O)C=C(OC)[C@@H]1C)N(C)C` [GALLINAMIDE A], the inhibition result was “Active”.

The target of the next assay is T1, Cathepsin B. The assay is described as follows: Inhibition of human recombinant Cathepsin B assessed as Kinact using Z-FR-AMC as substrate inubated for 30 mins by fluorometric assay.
Conditions: not given
Consider `CC[C@H](C)[C@@H](C(=O)O[C@@H](CC(C)C)C(=O)N[C@@H](CC(C)C)C(=O)N[C@@H](C)/C=C/C(=O)N1C(=O)C=C(OC)[C@@H]1C)N(C)C` [GALLINAMIDE A], for which the Kinact was 6.27 10^-4/s.

The subject of the next assay is SARS-CoV-2. The assay is described as follows: Antiviral activity against SARS-CoV-2 infected in African green monkey Vero E6 cells assessed as inhibition of viral entry at 0.5 uM pretreated for 30 mins with cells followed by viral infection and measured after 24 hrs post infection by Alexa Fluor 488 and Hoechst dye based fluorescence microscopy. The format is functional, organism-based. To be noted: Severe acute respiratory syndrome coronavirus 2.
For `CC[C@H](C)[C@@H](C(=O)O[C@@H](CC(C)C)C(=O)N[C@@H](CC(C)C)C(=O)N[C@@H](C)/C=C/C(=O)N1C(=O)C=C(OC)[C@@H]1C)N(C)C` [GALLINAMIDE A], the result was Active.

Another assay addresses T3, Procathepsin L. Briefly: Inhibition of recombinant human Cathepsin L in African green monkey Vero E6 at 20 uM using Z-Phe-Arg-AMC as substrate for 30 mins by fluorometric assay.
Conditions: not given
Type of assay: cell-based. An outline of the steps:
as §1
With `CC[C@H](C)[C@@H](C(=O)O[C@@H](CC(C)C)C(=O)N[C@@H](CC(C)C)C(=O)N[C@@H](C)/C=C/C(=O)N1C(=O)C=C(OC)[C@@H]1C)N(C)C` [GALLINAMIDE A], the inhibition result was “Active”.

For another assay, the system named is SARS-CoV-2. Briefly: Antiviral activity against SARS-CoV-2 infected in African green monkey Vero E6 cells assessed as inhibition of viral infection pre incubated for 30 minutes followed by viral infection and measured after 72 hrs by Nucblue dye based fluorometric analysis. Type of assay: functional, organism-based. To be noted: Severe acute respiratory syndrome coronavirus 2, Vero C1008.
As for `CC[C@H](C)[C@@H](C(=O)O[C@@H](CC(C)C)C(=O)N[C@@H](CC(C)C)C(=O)N[C@@H](C)/C=C/C(=O)N1C(=O)C=C(OC)[C@@H]1C)N(C)C` [GALLINAMIDE A], the EC50 was found to be 28 nM.
